# Source: ChEMBL document CHEMBL1154246, “Spirobisnaphthalene analogues from the endophytic fungus Preussia sp” (J Nat Prod, 2009)
# Active and inactive are the calls of the source.
# Legend:
# A2780 = experiment: Cytotoxicity against human A2780 cells by MTT assay; assay type: functional, cell-based
# Method in brief: (§1)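 MTT viability read-out in human cancer lines: A2780 ovarian, BEL-7404 liver, A-549, BGC-823 and HCT-8. IC50 derived from the concentration–response data.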
# HCT-8 = experiment: Cytotoxicity against human HCT8 cells by MTT assay; assay type: functional, cell-based; method in brief: as §1
# A549 = experiment: Cytotoxicity against human A549 cells by MTT assay; assay type: functional, cell-based; method in brief: as §1
# Candida albicans [1] = experiment: Antifungal activity against Candida albicans ATCC 10231 at 50 ug/disk after 48 hrs by paper disk method; assay type: functional, organism-based
# Method in brief: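 C. albicans grown in SDB broth, final 10^5 cfu/mL. Compound applied to 6 mm paper disks at 50 µg/disk on SD agar and incubated at 25 °C for 48 h. Zone of inhibition measured in mm.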
# Staphylococcus aureus [2] = experiment: Antibacterial activity against Staphylococcus aureus CMCC B26003 after 24 hrs by agar dilution method; assay type: functional
# Method in brief: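 S. aureus prepared from broth culture in MHB, final inoculum 10^6 cfu/mL. Agar dilution following NCCLS 2002 criteria, with 11 concentrations from 800 down to 0.78 µM (twofold steps).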
# BGC-823 = experiment: Cytotoxicity against human BGC823 cells by MTT assay; assay type: functional, cell-based; method in brief: as §1
# [3] = Cytotoxicity against human Bel7404 cells by MTT assay; assay type: functional, cell-based, BEL-7404; method in brief: as §1
# Staphylococcus aureus [4] = experiment: Antibacterial activity against Staphylococcus aureus CMCC B26003 at 5 ug/disk after 24 hrs by paper disk method; assay type: functional
# Method in brief: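 S. aureus grown in MHB broth, final 10^6 cfu/mL. Compound loaded onto 6 mm paper disks at 5 µg/disk and placed on MH agar, 37 °C for 24 h. Inhibition zone diameter measured in mm, n = 3.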
# Candida albicans [5] = experiment: Antifungal activity against Candida albicans ATCC 10231 at 25 ug/disk after 48 hrs by paper disk method; assay type: functional; settings: ATCC 10231, 48 h, read-out: IZ
# Method in brief: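 C. albicans ATCC 10231 grown in SDB broth culture, adjusted to a final 10^5 cfu/mL, and spread on SD agar. Sample loaded onto 6 mm paper disks placed on the agar surface. Plates incubated at 25 °C for 48 h. Read-out is the diameter of the inhibition zone in mm.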
# Staphylococcus aureus [6] = experiment: Antibacterial activity against Staphylococcus aureus CMCC B26003 at 10 ug/disk after 24 hrs by paper disk method; assay type: functional; settings: CMCC B26003, 24 h, read-out: IZ
# Method in brief: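 Paper-disk diffusion against S. aureus at 10 µg/disk on MH agar, inoculum 10^6 cfu/mL from MHB broth, 6 mm disks, 37 °C for 24 h. Inhibition zone diameter recorded in mm, n = 3.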
# [7] = Homo sapiens, HCT-8, read-out: IC50
# [8] = Homo sapiens, BGC-823, read-out: IC50
# [9] = Homo sapiens, BEL-7404, read-out: IC50
SMILES,IC50 (A2780; a2780),IC50 (HCT-8; hct-8),IC50 (A549; a549),Activity (Candida albicans [1]),MIC (Staphylococcus aureus [2]),IC50 (BGC-823; bgc-823),IC50 ([3]; bel-7404),inhibition zone (IZ) (Staphylococcus aureus [4]),IC50 (HCT-8; [7]) [nM],IC50 (BGC-823; [8]) [nM],"IC50 [3, 9] [nM]",also measured
O=C1C=Cc2cc3c(c4ccc(O)c1c24)C1(Oc2cccc4cccc(c24)O1)C1C(=O)C=CC31O (centres undefined) [SPIROPREUSSIONE B],Not Active,Not Active,Not Active,inactive,inactive,Not Active,Not Active,inactive,–,–,–,–
CC(=O)O[C@H]1C(=O)[C@@]2(C)[C@H]([C@H](OC(=O)c3ccccc3)[C@]3(O)C[C@H](OC(=O)[C@H](O)[C@@H](NC(=O)c4ccccc4)c4ccccc4)C(C)=C1C3(C)C)[C@]1(OC(C)=O)CO[C@@H]1C[C@@H]2O [PACLITAXEL],–,–,–,–,–,–,–,–,3.6,3.3,12.3,–
OC(Cn1cncn1)(Cn1cncn1)c1ccc(F)cc1F [FLUCONAZOLE],–,–,–,–,–,–,–,–,–,–,–,zone of inhibition at 25 µg/disc (Candida albicans [5]): 31.3 mm
CC1(C)S[C@@H]2[C@H](NC(=O)[C@H](N)c3ccccc3)C(=O)N2[C@H]1C(=O)O [AMPICILLIN SODIUM],–,–,–,–,–,–,–,–,–,–,–,zone of inhibition at 10 µg/disc (Staphylococcus aureus [6]): 38.2 mm
Oc1ccc2c(c1)C1(Oc3cccc4cccc(c34)O1)[C@@H]1O[C@@H]1[C@@H]2O [SPIROPREUSSOMERIN A],Not Active,Not Active,Not Active,inactive,inactive,Not Active,Not Active,inactive,–,–,–,–
O=C1C=CC(=O)C12C=CC1(Oc3cccc4cccc(c34)O1)C2O (centres undefined) [SPIROPREUSSIONE A],–,–,–,inactive,–,–,–,–,> 10000,> 10000,3000,"IC50 (A2780; Homo sapiens, A2780, read-out: IC50): 2400 nM; IC50 (A549; Homo sapiens, A549, read-out: IC50): > 10000 nM; MIC (Staphylococcus aureus [2]; CMCC B26003, 24 h): 25 µM; zone of inhibition at 5 µg/disc (Staphylococcus aureus [4]; CMCC B26003, 24 h, read-out: IZ): 16.4 mm"
